Data from ChEMBL document CHEMBL4350999, “Enhanced tumor retention of NTSR1-targeted agents by employing a hydrophilic cysteine cathepsin inhibitor” (Eur J Med Chem, 2019).

Legend:
[1] = Drug excretion in SCID mouse xenografted with human HT-29 cells at 0.37 MBq/mouse, iv measured at 4 hrs using 177Lu labelled compound by gamma counter analysis; type: ADME, organism-based; conditions: in vivo
Outline: (§1)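 Female SCID mice bearing s.c. flank HT-29 xenografts (5 × 10^6 cells in Matrigel, ~80 mm3). Given 10 μCi (0.37 MBq) 177Lu conjugate i.v. by tail vein; groups sacrificed at 4, 24, 72 h. Tissues weighed and gamma-counted as %ID/g, excretion as %ID; n = 5, mean ± SD. Blocking arms: colchicine 1 mg/kg i.p. beforehand, or D-lysine 40 mg/kg co-injected.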

[2] = Drug uptake in blood of SCID mouse xenografted with human HT-29 cells at 0.37 MBq/mouse, iv measured at 4 hrs using 177Lu labelled compound by gamma counter analysis; type: ADME, organism-based; conditions: in vivo; outline: as §1
[3] = Drug uptake in lung of SCID mouse xenografted with human HT-29 cells at 0.37 MBq/mouse, iv measured at 4 hrs using 177Lu labelled compound by gamma counter analysis; type: ADME, organism-based; conditions: in vivo
Outline: (§2)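 Female SCID mice (5 weeks) bore s.c. flank xenografts of HT-29 cells (5 × 10^6 in Matrigel), used at about 80 mm3 (two weeks) and randomized. Each mouse received 10 μCi (0.37 MBq) of HPLC-purified 177Lu-conjugate via tail vein. Tissues were excised, weighed and gamma-counted, expressed as %ID/g; mean ± SD, n = 5.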

[4] = Drug uptake in stomach of SCID mouse xenografted with human HT-29 cells at 0.37 MBq/mouse, iv measured at 4 hrs using 177Lu labelled compound by gamma counter analysis; type: ADME, organism-based; conditions: in vivo
Outline: (§3)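 Female SCID mice (5 weeks old) received s.c. flank HT-29 cells (5 × 10^6 in Matrigel). At ~80 mm3, two weeks later, mice were randomized and given 10 μCi (0.37 MBq) of purified 177Lu conjugate i.v. by tail vein. Mice were killed at 4, 24 or 72 h. Tissues were weighed and gamma counted as %ID/g, mean ± SD, n = 5. Tumor-to-tissue ratios were calculated.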

[5] = Drug uptake in spleen of SCID mouse xenografted with human HT-29 cells at 0.37 MBq/mouse, iv measured at 4 hrs using 177Lu labelled compound by gamma counter analysis; type: ADME, organism-based; conditions: in vivo; outline: as §3
[6] = Drug uptake in large intestine of SCID mouse xenografted with human HT-29 cells at 0.37 MBq/mouse, iv measured at 4 hrs using 177Lu labelled compound by gamma counter analysis; type: ADME, organism-based; conditions: in vivo; outline: as §2
[7] = Drug uptake in kidney of SCID mouse xenografted with human HT-29 cells at 0.37 MBq/mouse, iv measured at 4 hrs using 177Lu labelled compound by gamma counter analysis; type: ADME, organism-based; conditions: in vivo; outline: as §2
[8] = Drug uptake in bone of SCID mouse xenografted with human HT-29 cells at 0.37 MBq/mouse, iv measured at 4 hrs using 177Lu labelled compound by gamma counter analysis; type: ADME, organism-based, Bone element; conditions: in vivo; outline: as §2
[9] = Drug uptake in heart of SCID mouse xenografted with human HT-29 cells at 0.37 MBq/mouse, iv measured at 24 hrs using 177Lu labelled compound by gamma counter analysis; type: ADME, organism-based; conditions: in vivo; outline: as §2
[10] = Drug uptake in brain of SCID mouse xenografted with human HT-29 cells at 0.37 MBq/mouse, iv measured at 4 hrs using 177Lu labelled compound by gamma counter analysis; type: ADME, organism-based; conditions: in vivo; outline: as §2
[11] = Drug uptake in lung of SCID mouse xenografted with human HT-29 cells at 0.37 MBq/mouse, iv measured at 24 hrs using 177Lu labelled compound by gamma counter analysis; type: ADME, organism-based; conditions: in vivo; outline: as §2
[12] = Drug uptake in blood of SCID mouse xenografted with human HT-29 cells at 0.37 MBq/mouse, iv measured at 24 hrs using 177Lu labelled compound by gamma counter analysis; type: ADME, organism-based; conditions: in vivo; outline: as §1
[13] = Drug uptake in stomach of SCID mouse xenografted with human HT-29 cells at 0.37 MBq/mouse, iv measured at 24 hrs using 177Lu labelled compound by gamma counter analysis; type: ADME, organism-based; conditions: in vivo; outline: as §3
[14] = Drug uptake in muscle of SCID mouse xenografted with human HT-29 cells at 0.37 MBq/mouse, iv measured at 24 hrs using 177Lu labelled compound by gamma counter analysis; type: ADME, organism-based, Muscle tissue; conditions: in vivo; outline: as §2
[15] = Drug uptake in brain of SCID mouse xenografted with human HT-29 cells at 0.37 MBq/mouse, iv measured at 24 hrs using 177Lu labelled compound by gamma counter analysis; type: ADME, organism-based; conditions: in vivo; outline: as §2
[16] = Drug excretion in SCID mouse xenografted with human HT-29 cells at 0.37 MBq/mouse, iv measured at 24 hrs using 177Lu labelled compound by gamma counter analysis; type: ADME, organism-based; conditions: in vivo; outline: as §1
[17] = Drug uptake in heart of SCID mouse xenografted with human HT-29 cells at 0.37 MBq/mouse, iv measured at 72 hrs using 177Lu labelled compound by gamma counter analysis; type: ADME, organism-based; conditions: in vivo; outline: as §2
[18] = Drug uptake in lung of SCID mouse xenografted with human HT-29 cells at 0.37 MBq/mouse, iv measured at 72 hrs using 177Lu labelled compound by gamma counter analysis; type: ADME, organism-based; conditions: in vivo; outline: as §2
[19] = Drug uptake in liver of SCID mouse xenografted with human HT-29 cells at 0.37 MBq/mouse, iv measured at 72 hrs using 177Lu labelled compound by gamma counter analysis; type: ADME, organism-based; conditions: in vivo; outline: as §2
[20] = Drug uptake in pancreas of SCID mouse xenografted with human HT-29 cells at 0.37 MBq/mouse, iv measured at 72 hrs using 177Lu labelled compound by gamma counter analysis; type: ADME, organism-based; conditions: in vivo; outline: as §2
[21] = Drug uptake in spleen of SCID mouse xenografted with human HT-29 cells at 0.37 MBq/mouse, iv measured at 72 hrs using 177Lu labelled compound by gamma counter analysis; type: ADME, organism-based; conditions: in vivo; outline: as §3
[22] = Drug uptake in small intestine of SCID mouse xenografted with human HT-29 cells at 0.37 MBq/mouse, iv measured at 72 hrs using 177Lu labelled compound by gamma counter analysis; type: ADME, organism-based; conditions: in vivo; outline: as §2
[23] = Drug uptake in large intestine of SCID mouse xenografted with human HT-29 cells at 0.37 MBq/mouse, iv measured at 72 hrs using 177Lu labelled compound by gamma counter analysis; type: ADME, organism-based; conditions: in vivo; outline: as §2
[24] = Drug uptake in kidney of SCID mouse xenografted with human HT-29 cells at 0.37 MBq/mouse, iv measured at 72 hrs using 177Lu labelled compound by gamma counter analysis; type: ADME, organism-based; conditions: in vivo; outline: as §2
[25] = Drug uptake in muscle of SCID mouse xenografted with human HT-29 cells at 0.37 MBq/mouse, iv measured at 72 hrs using 177Lu labelled compound by gamma counter analysis; type: ADME, organism-based, Muscle tissue; conditions: in vivo; outline: as §2
[26] = Drug uptake in brain of SCID mouse xenografted with human HT-29 cells at 0.37 MBq/mouse, iv measured at 72 hrs using 177Lu labelled compound by gamma counter analysis; type: ADME, organism-based; conditions: in vivo; outline: as §2
[27] = Drug uptake in SCID mouse xenografted with human HT-29 cells assessed as tumour retention level at 0.37 MBq/mouse, iv measured at 72 hrs using 177Lu labelled compound by gamma counter analysis; type: ADME, organism-based; conditions: in vivo; outline: as §1
[28] = Drug excretion in SCID mouse xenografted with human HT-29 cells at 0.37 MBq/mouse, iv measured after 72 hrs using 177Lu labelled compound; type: ADME, organism-based; conditions: in vivo; outline: as §1
[29] = Octanol-PBS buffer distribution coefficient, log D of 177Lu labelled compound at pH 7.4 by radiometric analysis; type: physicochemical
Outline: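 177Lu conjugate partitioned between 1-octanol and PBS pH 7.4. 100 μL aliquots from each layer were gamma counted, and LogD7.4 was calculated from the counts.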

Cc1cc(C)c(C(=O)OCC(=O)[C@H](CCCCNC(=O)CNC(=O)[C@@H](CO)NC(=O)[C@@H](CO)NC(=O)[C@@H](CO)NC(=O)Cn2cc(C[C@H](NC(=O)CN3CCN(CC(=O)O)CCN(CC(=O)O)CCN(CC(=O)O)CC3)C(=O)N[C@H](CO)C(=O)N[C@H](CO)C(=O)N[C@H](CO)C(=O)N[C@@H](CCCCN)C(=O)N3CCC[C@H]3C(=O)N(C)[C@@H](CCCNC(=N)N)C(=O)N[C@@H](CCCNC(=N)N)C(=O)N3CCC[C@H]3C(=O)N[C@@H](Cc3c(C)cc(O)cc3C)C(=O)N[C@H](C(=O)N[C@@H](CC(C)C)C(=O)O)C(C)(C)C)nn2)NC(=O)[C@H](Cc2ccccc2)NC(=O)OCc2ccccc2)c(C)c1
Drug excretion [1]: 16.6 %ID
Drug uptake [2]: 1.22 % ID/g
Drug uptake [3]: 4.5 % ID/g
Drug uptake [4]: 1.7 % ID/g
Drug uptake [5]: 16.1 % ID/g
Drug uptake [6]: 2.9 % ID/g
Drug uptake [7]: 58.2 % ID/g
Drug uptake [8]: 1.6 % ID/g
Drug uptake [9]: 0.9 % ID/g
Drug uptake [10]: 0.09 % ID/g
Drug uptake [11]: 6 % ID/g
Drug uptake [12]: 0.17 % ID/g
Drug uptake [13]: 0.9 % ID/g
Drug uptake [14]: 0.35 % ID/g
Drug uptake [15]: 0.04 % ID/g
Drug excretion [16]: 35 %ID
Drug uptake [17]: 0.4 % ID/g
Drug uptake [18]: 5 % ID/g
Drug uptake [19]: 11 % ID/g
Drug uptake [20]: 0.6 % ID/g
Drug uptake [21]: 17 % ID/g
Drug uptake [22]: 4.3 % ID/g
Drug uptake [23]: 1.6 % ID/g
Drug uptake [24]: 45 % ID/g
Drug uptake [25]: 0.15 % ID/g
Drug uptake [26]: 0.02 % ID/g
Drug uptake [27]: 6.3 % ID/g
Drug excretion [28]: 57 %ID
logD [29]: -1.95
